The source made the active and inactive calls. No cut-off for these calls is given here.

The subject of data set [1] is Clostridium botulinum. As to the kind of experiment: Zinc chelating activity mediated inhibition of Clostridium botulinum BoNT/A1 LC (1 to 425 residues) activity using SNAPtide as substrate at 1 mM incubated with enzyme for 30 mins followed by substrate addition and measured for 20 mins by FRET assay relative to control. Conditions: time 50.0 min. An outline of the steps: (§1)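 Enzyme was truncated BoNT/A1 LC (1–425) at 10 nM final, incubated with compound for 30 min at 25 °C in 40 mM HEPES pH 7.4 with 0.01% Triton X-100. SNAPtide substrate followed at 3.8 µM final. Fluorescence rate (ex 490/em 523 nm) read immediately for 20 min. Technical and experimental triplicate.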

In data set [2] the test system is Clostridium botulinum. As to the kind of experiment: Zinc chelating activity mediated inhibition of Clostridium botulinum BoNT/A1 LC (1 to 425 residues) activity using SNAPtide as substrate at 50 uM incubated with enzyme for 30 mins followed by substrate addition and measured for 20 mins by FRET assay relative to control. Conditions: time 50.0 min. An outline of the steps:
as §1

Data set [3] in a line: Zinc chelating activity mediated inhibition of Clostridium botulinum BoNT/A1 LC (1 to 425 residues) activity using SNAPtide as substrate incubated with enzyme for 30 mins followed by substrate addition and measured for 20 mins by FRET assay relative to control. The method, boiled down:
as §1

The nature of data set [4]: Zinc chelating activity mediated inhibition of Clostridium botulinum Hall A hyper BoNT/A1activity assessed as inhibition of BoNT/A1-induced neurotoxicity in hIPSC derived GABA neurons by measuring protection against SNAP-25 cleavage incubated for 30 mins post BoNT/A1 addition and measured at 7 hrs post-toxin addition by Western blot analysis.
The nature of data set [5]: Selectivity index, ratio of IC50 for zinc chelation-mediated inhibition of Clostridium botulinum BoNT/A1 LC (1 to 425 residues) to IC50 for MMP3 (unknown origin). The class given is toxicity.
A short description of data set [6]: Selectivity index, ratio of IC50 for zinc chelation-mediated inhibition of Clostridium botulinum BoNT/A1 LC (1 to 425 residues) to IC50 for MMP19 (unknown origin). The class given is toxicity.
Data set [7] in a line: Selectivity index, ratio of IC50 for zinc chelation-mediated inhibition of Clostridium botulinum BoNT/A1 LC (1 to 425 residues) to IC50 for MMP7 (unknown origin). The class given is toxicity.
Data set [8] can be described thus: Selectivity index, ratio of IC50 for zinc chelation-mediated inhibition of Clostridium botulinum BoNT/A1 LC (1 to 425 residues) to IC50 for MMP8 (unknown origin). Format: toxicity.
Data set [9] can be described thus: Selectivity index, ratio of IC50 for zinc chelation-mediated inhibition of Clostridium botulinum BoNT/A1 LC (1 to 425 residues) to IC50 for MMP2 (unknown origin). Format: toxicity.
The subject of data set [10] is Clostridium botulinum. The experiment in a line: Competitive active site zinc chelating activity mediated inhibition of Clostridium botulinum BoNT/A1 LC (1 to 425 residues) activity at 0.1 to 10 uM using SNAPtide as substrate incubated with enzyme for 30 mins in presence of DCHA followed by substrate addition and measured for 20 mins by FRET assay. Conditions: dose 0.1-10 µM, time 50.0 min. An outline of the steps:
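BoNT/A1 LC (1–425), 10 nM final, preincubated with compound for 30 min at room temperature in 40 mM HEPES pH 7.4 with 0.01% Triton X-100. SNAPtide added to 3.8 µM final. Fluorescence rate (ex 490/em 523 nm) read for 20 min. Technical and experimental triplicate.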

Data set [11] in a line: Selectivity index, ratio of IC50 for zinc chelation-mediated inhibition of Clostridium botulinum BoNT/A1 LC (1 to 425 residues) to IC50 for MMP1 (unknown origin). Format: toxicity.
Data set [12] concerns Clostridium botulinum. As to the kind of experiment: Selectivity index, ratio of IC50 for zinc chelation-mediated inhibition of Clostridium botulinum Hall A hyper BoNT/A1 activity assessed as protection against SNAP-25 cleavage in hIPSC-derived GABA neurons to IC50 for zinc chelation-mediated inhibition of Clostridium botulinum BoNT/A1 LC (1 to 425 residues).
Data set [13] can be described thus: Selectivity index, ratio of IC50 for zinc chelation-mediated inhibition of Clostridium botulinum BoNT/A1 LC (1 to 425 residues) to IC50 for MMP13 (unknown origin). Format: toxicity.

As a reminder, the inhibition is the share of the control response that was lost under treatment. Read a high inhibition as a response far below the control. For `O=C(O)c1cccc(C(=O)O)n1`, the inhibition in data set [1] was greater than 95%.

On to `Cc1c(O)c(=S)ccn1-c1cc(C(F)(F)F)cc(C(F)(F)F)c1`, for which, in data set [2], the inhibition is 0%.

In general, IC50 refers to the concentration that gives 50% inhibition. `Cc1c(O)c(=S)ccn1Cc1ccc([N+](=O)[O-])cc1`: the IC50 amounted to 3 µM in [3] and 100 µM in data set [4].

`Cc1ccc(CCn2ccc(=S)c(O)c2C)cc1C`: in [3], the IC50 came to 2.8 µM.

`Cc1c(O)c(=S)ccn1C`: the inhibition in data set [1] was greater than 95%.

`Cc1c(O)c(=S)ccn1-c1ccc(N2CCOCC2)cc1`: in data set [2], the inhibition is 0%.

Compound `Cc1c(O)c(=S)ccn1Cc1ccc(Cl)cc1` returned an IC50 in data set [3] of 11.3 µM.

With `COc1ccc(-n2ccc(=S)c(O)c2C)cc1OC`, the inhibition in [2] stood at 12%.

Consider `Cc1c(O)c(=S)ccn1-c1ccc(F)c(C(F)(F)F)c1`, for which, in data set [2], the inhibition was determined as 0%.

`COc1ccccc1Cn1ccc(=S)c(O)c1C`: the inhibition in [2] came to 71%.

As to `Cc1c(O)c(=S)ccn1-c1ccc(Nc2ccccc2)cc1`, in data set [2], the inhibition came out at 14%.

For the compound `CCn1ccc(=S)c(O)c1C`, in [1], the inhibition is greater than 95%.

The compound `COc1cccc(CCn2ccc(=S)c(O)c2C)c1` showed an inhibition in [2] of 62%.

With `Cc1c(O)c(=S)ccn1Cc1ccc(-c2ccc3ccccc3c2)cc1`, in data set [2], the inhibition came to 60%.

For the compound `Cc1c(O)c(=S)ccn1-c1ccc(N)cc1`, the inhibition in data set [2] came out at 16%.

Compound `COc1ccc(CCn2ccc(=S)c(O)c2C)cc1` registered an inhibition in data set [2] of 57%.

`c1cnc2c(c1)ccc1cccnc12`: in data set [1], the inhibition is greater than 95%.

Regarding `Cc1c(O)c(=S)ccn1Cc1ccc(O)cc1`, in data set [3], the IC50 was greater than 50 µM.

Consider `Cc1c(O)c(=S)ccn1CCc1ccc(Cl)cc1`, for which inhibition in data set [3] was half-maximal at 1.9 µM (IC50).

In the case of `Cc1c(O)c(=S)ccn1Cc1ccccc1`, the inhibition in data set [2] turned out to be 55%.

`Cc1c(O)c(=S)ccn1CCc1ccc(Cl)cc1Cl`: the IC50 was 1.6 µM in data set [3] and 200 µM in [4].

Take `Cc1c(O)c(=S)ccn1Cc1ccc(-c2ccc3c(c2)OCO3)cc1`: the IC50 in data set [3] stood at 1.4 µM; in [4], 51 µM.

`Cc1c(O)c(=S)ccn1CCC12CC3CC(CC(C3)C1)C2`: in [3], the IC50 was greater than 50 µM.

Turning to `Cc1c(O)c(=S)ccn1Cc1ccc(-c2ccc(Cl)cc2)cc1`, the IC50 in data set [3] was determined as 1.3 µM; in data set [4], 31 µM.

On to `COc1ccc(Cn2ccc(=S)c(O)c2C)cc1`, for which, in data set [3], half-maximal inhibition (IC50) required 31.9 µM.

With `CCc1c(O)c(=S)ccn1CC`, the inhibition in [1] is greater than 95%.

With `Cc1c(O)c(=S)ccn1Cc1ccc(Br)cc1`, the concentration for half-maximal inhibition (IC50) in data set [3] amounted to 2.2 µM.

For the compound `Cc1c(O)c(=S)ccn1CCc1ccc(-c2ccccc2)cc1`, the values for the IC50 in [3] and in data set [4] were 1.8 µM and 13 µM, respectively. For the same compound, the “Ratio IC50” value in data set [5], in data set [6], in [7], in data set [8], in data set [9] and in data set [11] was 2 throughout. In addition, the results for the Ratio IC50 in [12] and in data set [13] were 7 and 2, respectively. Besides, in [10], the outcome was Active.

`O=C(O)c1ccc2cccc(O)c2n1` registered an inhibition in data set [1] greater than 95%.

As for `Cc1c(O)c(=S)ccn1Cc1ccc(Cl)cc1Cl`, the IC50 in data set [3] was greater than 50 µM.

In the case of `Cc1c(O)c(=S)ccn1Cc1cccnc1`, the inhibition in data set [2] is 52%.

In data set [2], `Cc1c(O)c(=S)ccn1Cc1ccc(F)cc1` returned an inhibition of 64%.

In data set [2], `Cc1ccc(CCn2ccc(=S)c(O)c2C)cc1` yielded an inhibition of 81%. Also, the IC50 in [3] was found to be 3.2 µM.

Turning to `Cc1ccc(Cn2ccc(=S)c(O)c2C)cc1`, the IC50 in data set [3] turned out to be 5 µM.

Regarding `Cc1c(O)c(=S)ccn1Cc1ccc(-c2ccc(F)c(F)c2)cc1`, the IC50 stood at 1.8 µM in data set [3] and 39 µM in data set [4].

As to `Cc1c(O)c(=S)ccn1Cc1ccc(-c2ccc(F)cc2)cc1`, the IC50 stood at 1.4 µM in data set [3] and 33 µM in data set [4].

In turn, `Cc1c(O)c(=S)ccn1CCc1ccccc1` registered an inhibition in data set [2] of 48%.

As to `Cc1c(O)c(=S)ccn1CC12CC3CC(CC(C3)C1)C2`, the IC50 in data set [3] turned out to be 4.9 µM.

Regarding `CCOc1ccc(-n2ccc(=S)c(O)c2C)cc1`, the inhibition in [2] worked out at 80%.

Compound `Cc1c(O)c(=S)ccn1-c1ccc(F)cc1` gave an inhibition in data set [2] of 37%.

Compound `COc1cccc(Cn2ccc(=S)c(O)c2C)c1` displayed an inhibition in data set [2] of 65%.

In turn, `Cc1ccc(CCn2ccc(=S)c(O)c2C)c(C)c1` registered an IC50 in data set [3] of 1.7 µM.

The values are drawn from ChEMBL document CHEMBL4673198, “Identification of 3-hydroxy-1,2-dimethylpyridine-4(1H)-thione as a metal-binding motif for the inhibition of botulinum neurotoxin A” (RSC Med Chem, 2021).
